From ChEMBL document CHEMBL3580551, “Soudanones A-G: Antifungal Isochromanones from the Ascomycetous Fungus Cadophora sp. Isolated from an Iron Mine” (2015) come the findings set out here.

As usually defined, the MIC is the lowest concentration that inhibits growth of the organism.

Active and inactive are the calls of the source. No cut-off for these calls is given here.

The subject of one experiment is Cryptococcus neoformans. Description: Antimicrobial activity against Cryptococcus neoformans ATCC 66031 assessed as inhibition of microbial growth by microbroth dilution assay. It counts as functional. Summed up: (§1)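 Antifungal broth microdilution test against the yeast strain (C. albicans ATCC 10231 or C. neoformans ATCC 66031). Amphotericin B at 2 μg/mL served as the control antifungal. MIC values were taken from the broth panel.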
(Dilution methods test growth across graded concentrations, often in twofold steps.)

In a further experiment the test system is Candida albicans. The experiment can be described thus: Antimicrobial activity against Candida albicans ATCC 10231 assessed as inhibition of microbial growth by microbroth dilution assay. It counts as functional. An outline of the steps:
as §1

The test system of a further experiment is Staphylococcus aureus. Description: Antimicrobial activity against methicillin-resistant Staphylococcus aureus ATCC 43300 assessed as inhibition of microbial growth by microbroth dilution assay. It counts as functional. Summed up:
(§2)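 Broth microdilution susceptibility test; the read-out is MIC. The reference antibiotic was tetracycline at 10 μg/mL for MRSA ATCC 43300 and penicillin G at 10 μg/mL for E. faecalis ATCC 51299.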

The subject of the next experiment is Enterococcus faecalis. Description: Antimicrobial activity against vancomycin-resistant Enterococcus faecalis ATCC 51299 assessed as inhibition of microbial growth by microbroth dilution assay. It counts as functional. Summed up: as §2
The test system of a further experiment is Bacillus subtilis. Description: Antimicrobial activity against Bacillus subtilis ATCC 6633 assessed as inhibition of microbial growth by microbroth dilution assay. It counts as functional. Summed up: (§3)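 Broth microdilution susceptibility test against the listed ATCC bacterial strain. Tetracycline at 10 μg/mL served as the positive-control antibiotic. Growth inhibition was read in broth, with MIC values reported.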

A further experiment has as its system Escherichia coli. The experiment can be described thus: Antimicrobial activity against Escherichia coli ATCC 25922 assessed as inhibition of microbial growth by microbroth dilution assay. It counts as functional. An outline of the steps: as §3
Another experiment deals with Acinetobacter baumannii. Description: Antimicrobial activity against Acinetobacter baumannii ATCC 19606 assessed as inhibition of microbial growth by microbroth dilution assay. It counts as functional. An outline of the steps:
as §3

A further experiment concerns Pseudomonas aeruginosa. The experiment can be described thus: Antimicrobial activity against Pseudomonas aeruginosa ATCC 27853 assessed as inhibition of microbial growth by microbroth dilution assay. It counts as functional. Summed up: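 Broth microdilution susceptibility test against P. aeruginosa ATCC 27853. Tetracycline at 50 μg/mL served as the positive-control antibiotic. Growth inhibition was read in broth, with MIC values reported.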

For the next experiment, the system named is Klebsiella pneumoniae. Description: Antimicrobial activity against Klebsiella pneumoniae ATCC 13883 assessed as inhibition of microbial growth by microbroth dilution assay. It counts as functional. An outline of the steps:
as §3

The test system of another experiment is Plasmodium falciparum. The experiment can be described thus: Antiplasmodial activity against Plasmodium falciparum NF54 assessed as inhibition of microbial growth at 10 ug/ml by [3H]hypoxanthine incorporation assay. It counts as functional, organism-based. Summed up: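 In vitro screen against the drug-sensitive P. falciparum NF54 strain using a modified [3H]hypoxanthine incorporation assay. Chloroquine and artesunate were run as positive controls.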

Take `O=C1CC[C@H](O)c2cccc(O)c21`: the results for the MIC in the experiment on Cryptococcus neoformans and in the experiment on Candida albicans were 30 µg/mL and 40 µg/mL, respectively. The “growth inhibition (GI)” value with Staphylococcus aureus, in the experiment on Enterococcus faecalis, in the experiment on Bacillus subtilis, in the experiment on Escherichia coli, in the experiment with Acinetobacter baumannii and in the experiment on Pseudomonas aeruginosa was “inactive” throughout. In the experiment with Klebsiella pneumoniae, the “growth inhibition (GI)” value is “inactive”.
For the molecule `Cc1c(O)cc(O)c2c1C[C@@H](CCCCCC(C)O)OC2=O` (some centres not stated), the MIC with Cryptococcus neoformans, in the experiment with Candida albicans, in the experiment with Staphylococcus aureus, in the experiment on Enterococcus faecalis, in the experiment on Bacillus subtilis and with Escherichia coli was more than 100 µg/mL in each case. The MIC in the experiment on Acinetobacter baumannii, in the experiment on Pseudomonas aeruginosa and with Klebsiella pneumoniae was more than 100 µg/mL each time.
For `O=C(O)CCCCCC[C@@H]1Cc2cc(O)cc(O)c2C(=O)O1`, the MIC in the experiment with Cryptococcus neoformans, with Candida albicans, in the experiment on Staphylococcus aureus, with Enterococcus faecalis, in the experiment on Bacillus subtilis and in the experiment with Escherichia coli was more than 100 µg/mL each time. The MIC in the experiment on Acinetobacter baumannii, in the experiment on Pseudomonas aeruginosa and in the experiment with Klebsiella pneumoniae was more than 100 µg/mL throughout.
Regarding `Cc1c(O)cc(O)c2c1C[C@@H](CCCCCCCO)OC2=O`, the MIC in the experiment with Cryptococcus neoformans, with Candida albicans, in the experiment with Staphylococcus aureus, in the experiment with Enterococcus faecalis, in the experiment with Bacillus subtilis and in the experiment with Escherichia coli was more than 100 µg/mL in each case. Moreover, the MIC with Acinetobacter baumannii, in the experiment with Pseudomonas aeruginosa and in the experiment on Klebsiella pneumoniae was more than 100 µg/mL throughout.
In the case of `CCCCCCC[C@@H]1Cc2c(C)c(O)cc(O)c2CO1`, the MIC with Cryptococcus neoformans, in the experiment on Candida albicans, with Staphylococcus aureus, in the experiment with Enterococcus faecalis, in the experiment on Bacillus subtilis and in the experiment with Escherichia coli was more than 100 µg/mL in each case. Besides, the MIC in the experiment with Acinetobacter baumannii, in the experiment on Pseudomonas aeruginosa and in the experiment on Klebsiella pneumoniae was more than 100 µg/mL in each case.
Take `Cc1c(O)cc(O)c2c1C[C@@H](CCCCCCC(=O)O)OC2=O`: the MIC with Cryptococcus neoformans, with Candida albicans, with Staphylococcus aureus, in the experiment with Enterococcus faecalis, in the experiment with Bacillus subtilis and in the experiment on Escherichia coli was more than 100 µg/mL in each case. Moreover, the MIC in the experiment with Acinetobacter baumannii, in the experiment on Pseudomonas aeruginosa and in the experiment with Klebsiella pneumoniae was more than 100 µg/mL throughout.
As for `CCCCCCC[C@@H]1Cc2c(C)c(O)c(C(=O)O)c(O)c2CO1`, the MIC with Cryptococcus neoformans is 35 µg/mL; with Candida albicans it was more than 100 µg/mL. In addition, the “growth inhibition (GI)” value in the experiment on Plasmodium falciparum is “inactive”.
Regarding `C[C@@H]1[C@H](O)[C@@H](C)/C=C/C=C/C=C/C=C/C=C/C=C/C=C/[C@H](O[C@@H]2O[C@H](C)[C@@H](O)[C@H](N)[C@@H]2O)C[C@@H]2O[C@](O)(C[C@@H](O)C[C@@H](O)[C@H](O)CC[C@@H](O)C[C@@H](O)CC(=O)O[C@H]1C)C[C@H](O)[C@H]2C(=O)O` [AMPHOTERICIN B], the MIC in the experiment with Cryptococcus neoformans and in the experiment on Candida albicans was 0.2 µg/mL throughout.
`CCCCCCC[C@@H]1Cc2c(C)c(O)cc(O)c2C(=O)O1`: the MIC in the experiment on Cryptococcus neoformans is 40 µg/mL; in the experiment with Candida albicans, more than 100 µg/mL. Moreover, the “growth inhibition (GI)” value with Plasmodium falciparum is “inactive”.
`CC(=O)CCCCC[C@@H]1Cc2c(C)c(O)cc(O)c2C(=O)O1`: the MIC in the experiment on Cryptococcus neoformans, in the experiment with Candida albicans, in the experiment with Staphylococcus aureus, in the experiment with Enterococcus faecalis, in the experiment with Bacillus subtilis and with Escherichia coli was more than 100 µg/mL each time. The MIC in the experiment with Acinetobacter baumannii, in the experiment on Pseudomonas aeruginosa and in the experiment with Klebsiella pneumoniae was more than 100 µg/mL throughout. In the experiment with Plasmodium falciparum, the “growth inhibition (GI)” value is “inactive”.
